What was measured:
[1] = target: T1, Inosine-5'-monophosphate dehydrogenase (Cryptosporidium parvum, UniProt Q8T6T2); assay: Inhibition of Cryptosporidium parvum N-terminal His6-tagged IMPDH-mediated NADH production expressed in Escherichia coli BL21(DE3) preincubated for 5 mins prior to substrate addition by fluorescence assay in presence of BSA
T1 sequence (Q8T6T2 whole entry): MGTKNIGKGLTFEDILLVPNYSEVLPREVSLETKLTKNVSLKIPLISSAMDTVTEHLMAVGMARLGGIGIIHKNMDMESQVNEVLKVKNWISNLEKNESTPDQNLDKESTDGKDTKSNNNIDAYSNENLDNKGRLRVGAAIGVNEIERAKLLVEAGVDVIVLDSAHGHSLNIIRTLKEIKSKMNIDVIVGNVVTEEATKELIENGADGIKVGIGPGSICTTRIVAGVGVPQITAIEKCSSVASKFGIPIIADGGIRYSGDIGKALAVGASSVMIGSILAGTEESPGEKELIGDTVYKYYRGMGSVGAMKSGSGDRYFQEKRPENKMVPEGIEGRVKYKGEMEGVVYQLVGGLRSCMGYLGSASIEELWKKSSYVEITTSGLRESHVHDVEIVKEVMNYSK
Procedure, shortened: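 Same CpIMPDH fluorescence assay (10 nM enzyme, 300 μM NAD, 150 μM IMP, pH 8.0 Tris buffer, 25 °C, 5 min inhibitor preincubation), run with 0.05% fatty-acid-free BSA added to gauge nonspecific protein binding. Quadruplicate points; IC50 averaged over three determinations.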

[2] = system: Toxoplasma gondii; assay: Antiparasitic activity against transgenic Toxoplasma gondii expressing Cryptosporidium parvum IMPDH; assay type: functional, organism-based
Procedure, shortened: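 Engineered T. gondii strain that depends on CpIMPDH for guanine nucleotide synthesis, run alongside the wild-type RH strain, whose native eukaryotic IMPDH also gauges host-cell cytotoxicity. Antiparasitic EC50 is the average of three independent determinations unless otherwise stated, with some values from two determinations.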

[3] = system: Toxoplasma gondii; assay: Selectivity ratio of EC50 for wild-type Toxoplasma gondii to EC50 for Toxoplasma gondii expressing Cryptosporidium parvum IMPDH; assay type: functional
[4] = system: Liver; assay: Half life in mouse liver microsomes by LC/MS/MS analysis in presence of NADPH; assay type: ADME, Microsome
Procedure, shortened: (§1)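 Incubation with mouse liver microsomes at 37 °C, with and without NADPH. Percent of compound remaining measured at several time points; half-life from a fit to first-order decay.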

[5] = system: Toxoplasma gondii; assay: Antiparasitic activity against wild-type Toxoplasma gondii expressing eukaryotic IMPDH; assay type: functional, organism-based
[6] = target: Inosine-5'-monophosphate dehydrogenase 2 (Homo sapiens, UniProt P12268); assay: Inhibition of human IMPDH2
[7] = target: T1, Inosine-5'-monophosphate dehydrogenase; assay: Inhibition of Cryptosporidium parvum N-terminal His6-tagged IMPDH-mediated NADH production expressed in Escherichia coli BL21(DE3) preincubated for 5 mins prior to substrate addition by fluorescence assay
[8] = Cytotoxicity against human HeLa cells after 3 days by Alamar blue assay; assay type: cell-based; conditions: read-out: LD50
Procedure, shortened: (§2)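 Tested in parallel against HeLa, HEK293, COS and CHO cells. Viability was read as metabolic activity by alamarBlue and expressed as LD50.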

[9] = Cytotoxicity against African green monkey COS cells after 3 days by Alamar blue assay; assay type: cell-based; conditions: chlorocebus aethiops, read-out: LD50; procedure, shortened: as §2
[10] = Cytotoxicity against CHO cells after 3 days by Alamar blue assay; assay type: cell-based, Cricetulus griseus; conditions: chinese hamster, read-out: LD50; procedure, shortened: as §2
[11] = Cytotoxicity against human HEK293 cells after 3 days by Alamar blue assay; assay type: cell-based; conditions: read-out: LD50; procedure, shortened: as §2
[12] = system: Liver; assay: Half life in mouse liver microsomes by LC/MS/MS analysis; assay type: ADME, Microsome; procedure, shortened: as §1

Row | Structure (SMILES) | IC50 [1] [nM] | EC50 [2] [nM] | Ratio EC50 [3] | EC50 [5] [µM] | IC50 [6] [µM] | IC50 [7] [nM] | also measured
1 | C[C@H](Oc1cccc2ccccc12)C(=O)Nc1ccc2oc(-c3ccncc3)nc2c1 | 8 | 400 | 5 | 2.2 | > 5 |  | t1/2 [4]: 30 min
2 | C[C@H](Oc1cccc(Cl)c1Cl)C(=O)Nc1cccc(NC(=O)c2ccncc2)c1 |  |  |  |  | > 5 | > 5000 | 
3 | CC(Oc1cccc2ccccc12)C(=O)Nc1ccc2oc(-c3ccncc3)nc2c1 (stereo not given) | 14 | 200 | 34 | 2.4 | > 5 | 9 | 
4 | CC(Oc1c(Cl)cccc1Cl)C(=O)Nc1ccc2oc(-c3ccncc3)nc2c1 (stereo not given) |  |  |  |  | > 5 | > 5000 | 
5 | CC(Oc1ccccc1)C(=O)Nc1ccc2nc(-c3ccncc3)[nH]c2c1 (stereo not given) |  | 9000 | 1 | 9 | > 5 | > 5000 | 
6 | C[C@H](Oc1cccc2ccccc12)C(=O)Nc1ccc2oc(-c3ccc[nH]3)nc2c1 | 50 | 1000 | 1.7 | 1.7 | > 5 | 26 | 
7 | C[C@H](Oc1cccc(Cl)c1Cl)C(=O)Nc1ccc2oc(-c3nccs3)nc2c1 | 30 | 300 | 7 | 2.2 | > 5 | 17 | 
8 | O=C(COc1ccc(Cl)cc1Cl)Nc1ccc2oc(-c3ccncc3)nc2c1 |  |  |  |  | > 5 | > 5000 | 
9 | CC(C)(Oc1ccc(Cl)cc1)C(=O)Nc1ccc2oc(-c3ccncc3)nc2c1 |  |  |  |  | > 5 | > 5000 | 
10 | CC(Oc1ccc(Cl)c2ccccc12)C(=O)Nc1ccc2oc(-c3cncs3)nc2c1 (stereo not given) | 70 | 2000 | 3 | 5 | > 5 | 28 | 
11 | CC(NC(=O)c1ccc2oc(-c3ccncc3)nc2c1)c1ccccc1 (stereo not given) |  |  |  |  | > 5 | > 5000 | 
12 | CC(Oc1ccc(Cl)cc1Cl)C(=O)Nc1ccc2oc(-c3ccccn3)nc2c1 (stereo not given) | 800 |  |  |  | > 5 | 210 | 
13 | CC(C)C(Oc1cccc2ccccc12)C(=O)Nc1ccc2oc(-c3ccncc3)nc2c1 (stereo not given) | 57 |  |  |  | > 5 | 24 | 
14 | CC(Oc1cccc(Cl)c1)C(=O)Nc1ccc2oc(-c3ccncc3)nc2c1 (stereo not given) | 32 | 500 | 2 | 1.1 | > 5 | 20 | 
15 | CC(Oc1ccc(Cl)cc1Cl)C(=O)Nc1ccc2oc(-c3ccccc3)nc2c1 (stereo not given) |  |  |  |  | > 5 | > 5000 | 
16 | CC(Oc1ccc(Cl)cc1Cl)C(=O)Nc1ccc2oc(-c3cccnc3)nc2c1 (stereo not given) | 600 |  |  |  | > 5 | 150 | 
17 | CC(C(=O)Nc1ccc2oc(-c3ccncc3)nc2c1)c1ccccc1 (stereo not given) | 130 | 2500 |  | 5 | > 5 | 120 | 
18 | CC(Oc1ccccc1)c1cn(-c2ccc3oc(-c4cncs4)nc3c2)nn1 (stereo not given) |  |  |  |  | > 5 | > 5000 | 

Row | Structure (SMILES) | IC50 [1] [nM] | EC50 [2] [nM] | Ratio EC50 [3] | EC50 [5] [µM] | IC50 [6] [µM] | IC50 [7] [nM] | also measured
19 | C[C@H](Oc1cccc(Cl)c1Cl)C(=O)Nc1ccc2nc(-c3cncs3)oc2c1 | 60 |  |  |  | > 5 | 7 | 
20 | C[C@H](Oc1cccc([N+](=O)[O-])c1Cl)C(=O)Nc1ccc2oc(-c3ccncc3)nc2c1 | 6 | 190 |  |  | > 5 | 2.3 | CC50 at 72 h [8]: > 50 µM; CC50 at 72 h [9]: > 50 µM; CC50 at 72 h [10]: > 50 µM; CC50 at 72 h [11]: > 50 µM
21 | CC(Oc1ccccc1)C(=O)Nc1ccc2oc(-c3ccncc3)nc2c1 (stereo not given) | 50 | 4000 | 2 | 7 | > 5 | 40 | 
22 | C[C@@H](Oc1cccc2ccccc12)C(=O)Nc1ccc2oc(-c3ccncc3)nc2c1 | 380 |  |  |  | > 5 | 400 | 
23 | C[C@@H](C(=O)Nc1ccc2oc(-c3ccncc3)nc2c1)c1cccc(Cl)c1Cl |  |  |  |  | > 5 | 60 | t1/2 [4]: 25 min; t1/2 [12]: 130 min
24 | C[C@H](C(=O)Nc1ccc2oc(-c3ccncc3)nc2c1)c1ccccc1 |  |  |  |  | > 5 | > 5000 | 
25 | CC(Cc1ccccc1)C(=O)Nc1ccc2oc(-c3ccncc3)nc2c1 (stereo not given) |  |  |  |  | > 5 | > 5000 | 
26 | CC(Nc1cccc(Cl)c1Cl)C(=O)Nc1ccc2oc(-c3ccncc3)nc2c1 (racemic) |  | 20 |  |  | > 5 | 2 | 
27 | C[C@H](Oc1cccc2ccccc12)C(=O)N(C)c1ccc2oc(-c3cncs3)nc2c1 |  |  |  |  | > 5 | > 5000 | 
28 | C[C@H](Oc1cccc(Cl)c1Cl)C(=O)Nc1ccc2oc(-c3ccncc3)nc2c1 | 3.5 | 300 | 16 | 5 | > 5 | 1.2 | t1/2 [4]: 9 min; t1/2 [12]: 12 min
29 | CC(Oc1ccc(Cl)cc1)C(=O)Nc1ccc2oc(-c3ccncc3)nc2c1 (stereo not given) | 118 |  |  |  | > 5 | 105 | 
30 | CC(Oc1cccc2ccccc12)C(=O)Nc1ccc2oc(-c3ncccn3)nc2c1 (stereo not given) |  |  |  |  | > 5 | > 5000 | 
31 | COc1cccc(O[C@@H](C)C(=O)Nc2ccc3oc(-c4ccncc4)nc3c2)c1OC | 60 | 700 | 30 | 21 | > 5 | 50 | 
32 | CC(Oc1ccc(Cl)c2ccccc12)C(=O)Nc1ccc2oc(-c3ccncc3)nc2c1 (stereo not given) | 53 |  |  |  | > 5 | 27 | 
33 | C[C@H](Oc1cccc(Cl)c1Cl)C(=O)Nc1ccc2oc(-c3cncs3)nc2c1 | 2.3 | 200 | 15 | 3.3 | > 5 | 1.4 | t1/2 [4]: 7 min; t1/2 [12]: 11 min
34 | C[C@H](Nc1cccc2ccccc12)C(=O)Nc1ccc2oc(-c3ccncc3)nc2c1 |  |  |  |  | > 5 | 14 | t1/2 [4]: 18 min; t1/2 [12]: 27 min
35 | C[C@H](Oc1cccc(C(F)(F)F)c1Cl)C(=O)Nc1ccc2oc(-c3ccncc3)nc2c1 | 52 | 800 |  |  | > 5 | 9 | 

Source: ChEMBL document CHEMBL2346559, “Optimization of benzoxazole-based inhibitors of Cryptosporidium parvum inosine 5'-monophosphate dehydrogenase” (J Med Chem, 2013)
